Legend:
Mouse plasma stability = assay type: in vitro ADME
LITAF = assay: Western blot of LITAF expression in cells; assay type: cell-based; settings: Figure 6
THP-1 cells = assay: Cytotoxicity; assay type: cell-based, human; settings: at concentrations active in the TNF-α secretion assay
Caco-2 = Caco-2 permeability; assay type: in vitro ADME
[1] = tested on: LPS-induced lethality in mice; assay: LPS-induced endotoxic shock model; assay type: in vivo; settings: for Protection from lethal dose of LPS (mortality/morbidity): 40 mg/kg ip pretreatment, 24 h observation
Summary of the method: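 C57 mice (8–12 weeks, 20–25 g, n = 8) get test compound i.p., then immediately a lethal i.p. LPS challenge. D-galactosamine (40 μg/g, as 4 μg/μL in DMSO) and E. coli LPS (0.25 μg/mouse, in 0.1 mL PBS with 1% BSA) are injected i.p. Controls get DMSO, then LPS. Mortality and morbidity are checked hourly for 24 h.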

[2] = Chemical stability in aqueous buffer; assay type: physicochemical
Solubility = assay type: physicochemical
[3] = Preliminary pharmacokinetic evaluation; assay type: in vivo, mice; settings: for half-life: mouse, in vivo
[4] = tested on: TNF-α secretion by LPS-stimulated THP-1 cells; assay: TNF-α secretion assay in LPS-stimulated THP-1 cells; assay type: cell-based, human; settings: for Suppression of TNF-α secretion (in words): 50 μg/ml, Figure 2; for inhibition at 100 µg/mL: Homo sapiens, THP-1, read-out: % Inhibition of TNF-α secretion
Summary of the method: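 THP-1 cells (RPMI-1640 with 0.05 mM 2-mercaptoethanol, 2 mM glutamine, 10% FBS) plated in log phase at 4 × 10^5/well. After 24 h, 50 nM PMA is added with test compound; after 24 h more, medium is replaced with compound-only medium. After 24 h, LPS 10 μg/ml is added, supernatants taken at 2 h, and human TNF-α measured by ELISA against the kit standard curve. Run in triplicate; % inhibition.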

[5] = tested on: TNF-α release from NIH3T3 cells; settings: cited from earlier work
TNF-α release in mice = settings: cited from earlier work
[6] = tested on: MAPKAP-K3 (MAPK-activated protein kinase 3); settings: kinase selectivity screening; cited from earlier work
IκB kinase (IKK) = settings: kinase selectivity screening; cited from earlier work
[7] = tested on: PRAK (p38-regulated/activated kinase); settings: kinase selectivity screening; cited from earlier work
[8] = tested on: DYRK1A (dual-specificity tyrosine-phosphorylated and regulated kinase 1A); settings: kinase selectivity screening; cited from earlier work
Aurora B = settings: kinase selectivity screening; cited from earlier work

In the case of `COC1=CC(=O)O[C@@H](/C=C/c2ccccc2)C1` [Compound 1, kavain], the “Mouse plasma stability, remaining” value (Mouse plasma stability; at 2h, 5 μM dose) is reported as 99% remaining at 2h (5 μM dose), the “Stability in plasma (in words)” value (Mouse plasma stability; mouse plasma) is reported as “good chemical stability” and the LITAF expression (LITAF) is reported as “evidently do not”. For the same compound, the Cytotoxicity (THP-1 cells) was “did not show any cytotoxicity”, the “Caco-2 permeability, Papp(B→A)/Papp(A→B)” value (Caco-2) was “Papp(B→A)/Papp(A→B)=0.7” and the “Cell permeability (in words)” value (Caco-2; Caco-2 assay) was “high level of cell permeability”. For the same compound, the “Protection from lethal dose of LPS (mortality/morbidity)” value (“Protection … (mortality/morbidity)” below) [1] was “no mortality or overt morbidity observed for at least 24 hours”, the “Chemical stability (in words)” value ([2]; aqueous buffer) was “good chemical stability” and the “Chemical Stability, degradation” value ([2]; at 1 hr, pH=7) was <10% degradation at 1 hr, pH=7. The solubility (Solubility; PBS buffer, pH 7, aqueous buffer) was greater than 500 µM, the “Solubility (in words)” value (Solubility; pH 7) was “highly soluble” and the “Clearance (in words)” value ([3]; following dosing, mice) was “rapidly cleared”. The half-life ([3]; iv, 1 mg/kg) was less than 15 min, the half-life ([3]; po, 10 mg/kg) was less than 40 min and the “Suppression of TNF-α secretion (in words)” value (from here on “Suppression … (in words)”) [4] was “reproducibly active”. For the same compound, the inhibition at 100 µg/mL [4] was 98%.
With `COC1=CC(=O)O[C@@H](CCc2ccccc2)C1` [Compound 2, dihydrokavain] the Cytotoxicity (THP-1 cells) was “did not show any cytotoxicity”, the “Survival rate at 24 h” value ([1]; 40 mg/Kg ip pretreatment) was 30% and the “Delay in time of death compared to vehicle treated animals” value ([1]; 40 mg/Kg ip, animals that died) was “about a two hour delay”. For the same compound, the “Protection … (mortality/morbidity)” value [1] was “only partially protected”, the “Inhibition of TNF-α release (in words)” value [5] was “lower activity” and the “Inhibition of TNF-α release in mice (in words)” value (TNF-α release in mice) was “most potent inhibitor”. For the same compound, the “Suppression … (in words)” value [4] was “reproducibly active” and the “% Inhibition of TNF-α secretion” value ([4]; LPS-treated THP-1 cells, 100 μg/ml, replicates in parentheses) was 95 (3) %.
In the case of `COC1=CC(=O)O[C@@H](CCc2ccc3c(c2)OCO3)C1` [Compound 3, dihydromethysticin], the “Suppression … (in words)” value [4] is reported as “essentially inactive”, the “Suppression … (in words)” value ([4]; listed as dihydromethysticin) is reported as “inactivity” and the inhibition at 100 µg/mL [4] is reported as 37%.
With `COC1=CC(=O)O[C@@H](/C=C/c2ccc3c(c2)OCO3)C1` [Compound 4, methysticin] the “Suppression … (in words)” value [4] was “essentially inactive”, the “Suppression … (in words)” value ([4]; listed as methysticin) was “inactivity” and the inhibition at 100 µg/mL [4] was 43%.
For `COc1ccc(C=CC(=O)c2c(O)cc(OC)cc2OC)cc1` [Compound 8, flavokavain A], the “Inhibition of MAPKAP-K3” value [6] is given as “inhibits”, the “Inhibition of IKK” value (IκB kinase (IKK)) is given as “inhibits” and the “Inhibition of PRAK” value [7] is given as “inhibits”. The “Inhibition of DYRK1A” value [8] was “inhibits” and the “Inhibition of Aurora B” value (Aurora B) was “inhibits”.
For `COC1=CC(=O)OC(c2ccc(-c3ccccc3)cc2)C1` (stereo not drawn) [Compound 15, 6-(Biphenyl-4-yl)-4-methoxy-5,6-dihydro-2H-pyran-2-one], the inhibition at 100 µg/mL [4] was -9%.
With `COC(=O)/C=C(\CC(O)c1ccc(-c2ccccc2)cc1)OC` (stereo not drawn) [Compound 16, (E)-Methyl 5-(biphenyl-4-yl)-5-hydroxy-3-methoxypent-2-enoate] the LITAF expression (LITAF) was “nearly ablated LITAF expression”, the “Suppression of TNF-α secretion” value [4] was no less than 50% and the “Dose response of TNF-α secretion suppression” value ([4]; Figure 5) was “dose-responsive manner”. For the same compound, the inhibition at 100 µg/mL [4] was 58%.
For `COc1cc2c(cc1O)CC[n+]1cc3c(OC)c(OC)ccc3cc1-2.[I-]` [Jatrorrhizine iodide], the “Protection … (mortality/morbidity)” value [1] was “render mice immune to endotoxic shock-mediated death” and the “Health of surviving animals” value ([1]; 40 mg/kg ip, after 24h) was “poor health”.
